Measurements taken from paper PMC10403215 (Science Advances, 2023).
≈ marks a conversion by molar mass, not a printed value.

How the values were obtained:
[1] = test system: stationary phase S. aureus Newman cells; experiment: Stationary-phase persister cell killing; assay type: cell-based, Staphylococcus aureus; settings: 100× or 10× MIC
[2] = test system: S. aureus MRSA strain USA300; experiment: Murine epicutaneous infection model; assay type: in vivo, BALB/c mice
[3] = test system: S. aureus RN4220 overexpressing putative target genes; experiment: MIC against strains overexpressing putative target proteins; assay type: cell-based, Staphylococcus aureus; settings: fig. S4A
S. aureus Newman [4] = assay type: cell-based, Staphylococcus aureus; settings: 40 mM, fig. S4C
S. aureus Newman [5] = experiment: MIC, broth microdilution; assay type: cell-based; settings: Staphylococcus aureus
[6] = test system: MRSA USA300 preformed biofilm; experiment: Preformed biofilm eradication, crystal violet; assay type: cell-based, Staphylococcus aureus; settings: control
Method in brief: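 Eradication of preformed USA300 biofilms by test compound was quantified by crystal violet staining after washing. Three independent experiments, triplicate runs per concentration.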

S. aureus Newman [7] = experiment: Time-killing assay, exponential culture; assay type: cell-based, Staphylococcus aureus; settings: control experiment
Method in brief: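 Newman grown in LB at 37°C with shaking to OD600 0.4–0.6, then diluted to 1 × 10⁶ CFU/ml in LB containing various concentrations of test compound, with vancomycin as comparator. Incubated at 37°C with shaking. Serial dilutions plated on LB agar at set time points for CFU/ml. Duplicate, three independent experiments.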

S. aureus USA300 = experiment: Transmission electron microscopy of cell structure; assay type: cell-based, Staphylococcus aureus; settings: 0.5× MIC, cell lysis within 4 hours
[8] = test system: S. aureus MRSA strain USA300; experiment: MIC, broth microdilution; assay type: cell-based; settings: Staphylococcus aureus
Method in brief: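 CLSI M07-A10 broth microdilution with twofold serial dilutions of test compound in MH broth. Inoculum was cells grown in MH broth at 37°C with shaking to OD600 0.4–0.6, diluted to ~1 × 10⁵ CFU/ml final. Run in duplicate, three independent experiments.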

## O=C(O)c1cn(C2CC2)c2cc(N3CCNCC3)c(F)cc2c1=O [Cipro, ciprofloxacin]
[1]
  tolerance of persisters: high level of tolerance

## COc1cccc(OC)c1C(=O)N[C@@H]1C(=O)N2[C@@H]1SC(C)(C)[C@@H]2C(=O)O [Met, methicillin]
[2]; 3 mg kg^−1
  killing effect compared to the vehicle control: no significant killing effect

## CC1(C)S[C@@H]2[C@H](NC(=O)Cc3ccccc3)C(=O)N2[C@H]1C(=O)O [Pen, penicillin G]
[1]
  tolerance of persisters: high level of tolerance
[3]
  effect of overexpression of each protein on sensitivity: no effect
S. aureus Newman [4]
  effect of sole addition of lysine or UDP-GlcNAc on susceptibility: did not affect
S. aureus Newman [5]
  MIC: 0.125 µg/mL (≈ 0.374 µM)

## CN[C@H](CC(C)C)C(=O)N[C@H]1C(=O)N[C@@H](CC(N)=O)C(=O)N[C@H]2C(=O)N[C@H]3C(=O)N[C@H](C(=O)N[C@H](C(=O)O)c4cc(O)cc(O)c4-c4cc3ccc4O)[C@H](O)c3ccc(c(Cl)c3)Oc3cc2cc(c3O[C@@H]2O[C@H](CO)[C@@H](O)[C@H](O)[C@H]2O[C@H]2C[C@](C)(N)[C@H](O)[C@H](C)O2)Oc2ccc(cc2Cl)[C@H]1O [Van, vancomycin]
[6]
  antibiofilm ability: no antibiofilm ability
S. aureus Newman [7]
  killing speed compared with ChryA: much slower killing

## C[C@@H]1O[C@@H]1P(=O)(O)O [fosfomycin]
S. aureus USA300
  cell wall integrity (TEM): severely impaired
[8]
  MIC: 4 µg/mL (≈ 29 µM)

## CC(=O)O[C@H]1C[C@@]2(C)[C@@H](C[C@@H](O)[C@H]3[C@@]4(C)CC[C@@H](O)[C@@H](C)[C@@H]4CC[C@@]32C)/C1=C(\CCC=C(C)C)C(=O)O [fusidic acid]
[2]; bacterial colonization of wounds on Day 16, fig. S3
  effectiveness, ChryA versus fusidic acid: less effectiveness compared to the low dose of ChryA
[8]
  MIC: 0.031 µg/mL (≈ 0.06 µM)
